# STAT3 activator: increases IL-6 driven STAT3 reporter signal; activation (% of control), % at 5.6 µM; U3A cells, IL-6 STAT3-luciferase reporter, luminescence; 100% = signal with IL-6 EC80 alone; actives 0.91% (n = 190,000);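 active means activation above the screen-wide mean of compound activation plus 3 SD, cut at about 130% in these data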;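 further: 0% = background luminescence of wells with medium and substrate only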
#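 Assay system – human STAT1-deficient U3A cells with stable STAT3-luciferase reporter · Also added – IL-6 (33 ng/mL) · Schedule – compound 1 h, then IL-6 6 h at 37 °C · Technique – reporter luminescence signal · Evaluation – % activation versus median of IL-6-stimulated wells · Benchmarks – IL-6-only wells as 100% reference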
# HSP90 refold inh: HSP90 refolding inhibition in rabbit reticulocyte lysate. actives 0.91% (n = 290,000). luciferase refolding luminescence, 3 h. inhibition, % at 5.6 µM. AID 1789;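 active means inhibition above the screen-wide mean plus 3 SD, computed separately per campaign, cut at about 16% in these data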;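 further: 0% = DMSO wells and 100% = 60 µM geldanamycin wells; inhibitors lower the luminescence because luciferase stays unfolded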
# STAT3 blocker: reduces IL-6 driven STAT3 reporter signal; U3A cells, IL-6 STAT3-luciferase reporter, luminescence; host cell line lacks STAT1; inhibition, % at 5.5 µM; actives 0.89% (n = 190,000); AID 862;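 active means inhibition above the mean inhibition across all screened compounds plus 3 SD, cut at about 44% in these data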;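 further: 0% = DMSO only wells and 100% = 100 µM nifuroxazide control wells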
# STAT1 inh-1: STAT1 signaling inhibition. NIH 3T3 STAT1-luciferase reporter, IFN-gamma, luminescence. inhibition, % at 5.5 µM. actives 0.35% (n = 200,000). AID 920;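 active means inhibition above a set limit, the mean inhibition across all tested compounds plus 3 SD, cut at about 34% in these data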;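 further: 0% = IFN-gamma with DMSO and 100% = IFN-gamma with 300 µM nifuroxazide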
# STAT1 inh-2: STAT1 inhibition, confirmation assay. shares compounds with STAT1 inh-1. NIH 3T3 STAT1-luciferase reporter, IFN-gamma, luminescence. inhibition, % at 5.5 µM. actives 55% (n = 200). AID 1263;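 active means triplicate mean inhibition exceeding the hit cutoff computed for the primary STAT1 screen, cut at about 35% in these data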;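 further: 0% = DMSO with IFN-gamma and 100% = 300 µM nifuroxazide with IFN-gamma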
# NFkB inh: counter-screen for STAT1 inhibitors: NF-kappaB inhibition; shares compounds with STAT1 inh-1; HEK293T NF-kB luciferase reporter, TNF-alpha induced, luminescence; actives 30% (n = 200); inhibition, % at 5.7 µM;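 active means inhibition above the mean of solvent-only control wells plus 3 SD of those wells, cut at about 15% in these data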;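 further: 0% = DMSO with TNF-alpha and 100% = MG-132 control with TNF-alpha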
# STAT3 inh STAT1c: counter-screen for STAT1 inhibitors: STAT3 inhibition; actives 20% (n = 200); shares compounds with STAT1 inh-1; AID 1310; U3A cells, IL-6 STAT3 luciferase reporter, luminescence; cells lacking STAT1; inhibition, % at 5.7 µM;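 active means inhibition above the mean of solvent-only control wells plus 3 SD, set per campaign, cut at about 25% in these data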;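 further: 0% = IL-6 plus DMSO and 100% = IL-6 plus nifuroxazide control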
# HSP90 confirm: HSP90 inhibition, confirmation assay; shares compounds with HSP90 refold inh; rabbit reticulocyte lysate, luciferase refolding luminescence, 3 h; inhibition, % at 5.9 µM; actives 64% (n = 2,300); AID 1846; in the data active means inhibition above about 18%;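 further: 0% = vehicle wells and 100% = reference inhibitor wells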
# luciferase ctr: counter-screen for HSP90 inhibitors: inhibitors of firefly luciferase; purified native firefly luciferase, luminescence; inhibition, % at 5.9 µM; AID 1847; shares compounds with HSP90 refold inh; actives 48% (n = 2,300);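 active means inhibition above the mean inhibition of all tested sample wells plus 3 SD, cut at about 10% in these data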;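 further: 0% = DMSO with luciferase and 100% = wells lacking luciferase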
# Target sequence (P08659 whole entry, looked up): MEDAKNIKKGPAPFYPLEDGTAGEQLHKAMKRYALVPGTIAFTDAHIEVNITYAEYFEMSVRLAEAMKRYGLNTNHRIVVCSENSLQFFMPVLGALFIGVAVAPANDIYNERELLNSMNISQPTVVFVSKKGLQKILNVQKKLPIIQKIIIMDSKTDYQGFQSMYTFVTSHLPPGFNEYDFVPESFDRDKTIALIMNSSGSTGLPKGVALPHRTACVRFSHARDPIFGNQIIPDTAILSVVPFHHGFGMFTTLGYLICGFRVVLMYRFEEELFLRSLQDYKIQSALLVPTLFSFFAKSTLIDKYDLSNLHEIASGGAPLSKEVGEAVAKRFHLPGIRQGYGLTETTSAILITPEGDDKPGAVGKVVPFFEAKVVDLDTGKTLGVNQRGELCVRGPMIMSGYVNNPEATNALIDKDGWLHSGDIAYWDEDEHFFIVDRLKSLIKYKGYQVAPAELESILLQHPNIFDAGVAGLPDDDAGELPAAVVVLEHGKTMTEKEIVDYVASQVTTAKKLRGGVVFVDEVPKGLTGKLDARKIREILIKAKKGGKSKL
# * marks the source's active call; other numbers are inactive results; nt = no result given. In the library only some 2% were active in any assay of this set; here they are far more common.
SMILES,STAT3 activator,HSP90 refold inh,STAT3 blocker,STAT1 inh-1,STAT1 inh-2,NFkB inh,STAT3 inh STAT1c,HSP90 confirm,luciferase ctr
COc1ccc(CSc2nnc(-c3ccncc3)n2C)cc1F,nt,2,nt,nt,nt,nt,nt,nt,nt
O=C(Nc1cc(C(=O)N2CCCC2)ccc1N1CCCC1)c1ccccc1F,89,1,17,51*,48*,11,8,nt,nt
CC(C)CN(CCCNC(=O)CN1C(=O)COc2ccc(S(=O)(=O)N3CCCC3)cc21)CC(C)C,93,22*,14,3,nt,nt,nt,-4,-5
CCOC(=O)C(=CNc1cc(C)nn1-c1ccc(C)cc1)C(=O)OCC,90,7,16,69*,60*,40*,15,nt,nt
CCOC(=O)CCN(Cc1ccccc1)S(=O)(=O)c1csc(C(N)=O)c1,nt,-1,nt,nt,nt,nt,nt,nt,nt
O=C(Cc1ccc([N+](=O)[O-])cc1)Nc1nnc(C2CC2)s1,97,5,6,3,nt,nt,nt,nt,nt
O=C(O)c1cc(NN=C2c3ccccc3-c3ccccc32)ccc1Cl,nt,-6,nt,nt,nt,nt,nt,nt,nt
COc1ccc(/C=C/C(=O)Nc2ccccc2C(F)(F)F)cc1OC,94,-3,18,2,nt,nt,nt,nt,nt
Cc1nnc(N/N=C/c2c(Cl)cccc2Cl)n1N,87,19*,17,-8,nt,nt,nt,-7,-11
Cc1nc2cc(C(F)(F)F)ccc2n1C,96,4,6,4,nt,nt,nt,nt,nt
CC(=O)Nc1ccc(NC(=O)C2CC(=O)N(c3ccccc3Cl)C2)cc1 (configuration not stated),101,5,6,1,nt,nt,nt,nt,nt
CCCNc1ncnc2c1cnn2-c1ccc(OC)cc1,77,9,34,-62,nt,nt,nt,nt,nt
Nc1ccc(-c2nc3cc(N)ccc3s2)cc1,86,25*,22,1,nt,nt,nt,47*,39*
Fc1ccc(-n2nnc(-c3cnc4ccccc4c3)n2)cc1,nt,19*,nt,83*,21,76*,78*,81*,77*
Cc1ccc(NC(=O)c2cc(C)n(-c3cccc(C)c3)c2C)cc1,89,5,16,65*,5,0,-14,nt,nt
O=C(O)c1ccc(-c2nnc(-c3ccccc3)o2)cc1,nt,58*,nt,nt,nt,nt,nt,58*,14*
O=C1SCCC1NS(=O)(=O)c1ccc([N+](=O)[O-])cc1 (configuration not stated),nt,8,nt,nt,nt,nt,nt,nt,nt
CCOc1cc(C2NN=C(c3ccc(C)cc3)S2)ccc1O (configuration not stated),104,-6,-4,-40,nt,nt,nt,nt,nt
COc1ccccc1Nc1nn2c(=O)c3ccc(C(=O)NCc4cccnc4)cc3nc2s1,nt,20*,nt,nt,nt,nt,nt,38*,-2
COc1ccc(OCc2cccc(C(=O)NN)c2)cc1,19,44*,98*,65*,nt,nt,nt,54*,30*
O=C(c1ccccc1F)N1CCN(C(=O)C(c2ccccc2)c2ccccc2)CC1,nt,-1,nt,nt,nt,nt,nt,nt,nt
CCC(C)c1ccccc1N1CC(C(=O)Nc2cccc(S(=O)(=O)N3CCOCC3)c2)CC1=O (configuration not stated),nt,-2,nt,nt,nt,nt,nt,nt,nt
O=c1c2c(nc3n1CCCCC3)sc1c(O)c(Br)ccc12,79,23*,30,12,nt,nt,nt,35*,37*
c1ccc(Cc2c[nH]c3ccccc23)cc1,nt,0,nt,nt,nt,nt,nt,nt,nt
O=C(O)c1ccc(NC(=O)c2ccccc2NC(=O)c2ccccc2Br)cc1,nt,-3,nt,nt,nt,nt,nt,nt,nt
SMILES,STAT3 activator,HSP90 refold inh,STAT3 blocker,STAT1 inh-1,STAT1 inh-2,NFkB inh,STAT3 inh STAT1c,HSP90 confirm,luciferase ctr
Cc1nc2sc(-c3ccccc3)cc2c(=O)n1N,nt,19*,nt,nt,nt,nt,nt,77*,66*
COc1ccc(C(=O)Nc2cc(C)on2)cc1,83,5,26,-22,nt,nt,nt,nt,nt
O=C(O)c1ccc(NC2=C(n3nnc4ccccc43)C(=O)c3ccccc3C2=O)cc1,nt,15,nt,nt,nt,nt,nt,nt,nt
N#C/C(=N\Nc1cccc([N+](=O)[O-])c1)C(=O)c1ccc(Br)cc1,72,-6,38,69*,44*,12,29*,nt,nt
O=C(Cc1nc2ccccc2[nH]1)c1ccc([N+](=O)[O-])cc1,nt,4,nt,nt,nt,nt,nt,nt,nt
O=C(O)c1ccc(COc2ccc3c(c2)CCC3)cc1,nt,49*,nt,nt,nt,nt,nt,63*,17*
NC(=O)c1ccc(N=Nc2c(O)c3ccccc3[nH]c2=O)cc1,nt,14,nt,nt,nt,nt,nt,12,-15
COc1cc(N=Nc2ccccc2C(=O)O)ccc1O,nt,3,nt,nt,nt,nt,nt,nt,nt
O=C(O)c1ccc(N/N=C/c2cc3c(cc2[N+](=O)[O-])OCO3)cc1,73,8,36,36*,65*,45*,15,nt,nt
Cc1c(NC(=S)NC(=O)c2sc3ccccc3c2Cl)cccc1C(=O)O,80,43*,25,-22,nt,nt,nt,63*,11*
NC(=O)[C@@H]1CCCNc2c(I)cc([N+](=O)[O-])cc2C(=O)N[C@@H](CO)C(=O)NCC(=O)N1,98,-1,0,-1,nt,nt,nt,nt,nt
CCOC(=O)C(=CNc1cc(C)ccc1C)C(=O)OCC,80,-1,28,37*,33,-1,-18,nt,nt
Cc1ccc(-n2nnc(-c3nccs3)n2)cc1,nt,76*,nt,83*,49*,76*,85*,85*,81*
CC(C)(C)c1ccc(C(=O)Nc2ccc(Cl)cc2)cc1,94,-5,2,-33,nt,nt,nt,nt,nt
CS(=O)(=O)c1nc(-c2ccccc2)cc(C(F)(F)F)n1,101,1,6,36*,47*,-3,2,nt,nt
Cc1ccc(C(=O)Nc2nc3c(s2)CCCC3)o1,79,6,26,-37,nt,nt,nt,nt,nt
CCOC(=O)C1=C(C)N(c2ccc(C)cc2)C(=O)/C1=C\c1ccc(O)c(OC)c1,nt,6,nt,nt,nt,nt,nt,nt,nt
CN1CCN(c2ccc(NC(=O)c3ccc4ccccc4c3)cc2)CC1,nt,25*,nt,nt,nt,nt,nt,31*,28*
CCc1ccc(-c2nc(CSCC(=O)NCc3ccco3)c(C)o2)cc1,84,19*,28,83*,75*,37*,23,31*,-20
CCCCCCC(=O)N(O)C1CC(=O)N(Cc2ccccc2)C1=O (configuration not stated),83,5,22,35*,30,11,22,nt,nt
O=C(CN1CCN(c2ccccc2O)CC1)NC(=O)NCc1ccco1,105,-4,-10,-2,nt,nt,nt,nt,nt
Cc1c(C(=O)Nc2cccc(Cl)c2)c2ccccn2c1CCc1ccncc1,99,5,6,35*,23,-9,-5,nt,nt
O=[N+]([O-])c1ccccc1COc1ccc(Cl)c2cccnc12,nt,21*,nt,nt,nt,nt,nt,48*,32*
N=c1oc2ccccc2cc1C(=O)Nc1ccc(F)cc1,nt,1,nt,nt,nt,nt,nt,nt,nt
Cc1cc(C(=O)CSc2nncs2)c(C)n1Cc1ccco1,67,22*,43,35*,-15,20*,26*,55*,41*

# Assay outcomes deposited in PubChem BioAssay by The Scripps Research Institute Molecular Screening Center.
